Compound activity (PubChem BioAssay)
MEKK2 WT-MEK5: raises or lowers MEK5 binding to wildtype human MEKK2 PB1 domain; bead flow cytometry, Alexa488-MEK5 binding to MEKK2 WT; actives lie on both sides; binding response (% of control), % at 10 µM; 290,000 compounds, 1.1% hits; AID 1531; in the data active = binding response below about 67% or above about 130%
MEKK3 PB1 HTS: raises or lowers MEK5 binding to the human MEKK3 PB1 domain; Q99759; bead-based flow cytometry, Alexa488-MEK5 binding to MEKK3; actives lie on both sides; 0 = blocked by unlabeled MEK5, 100 = vehicle; binding response (% of control), % at 10 µM; 290,000 compounds, 1.4% hits; AID 1529;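 active = binding response more than 3 SD above or below the average of its plate-row segment, actives on both sides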;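 also: Alexa488 bead fluorescence after subtracting the streptavidin-only scavenger bead signal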
Target sequence (Q99759 whole entry, looked up, the tested form may be a part): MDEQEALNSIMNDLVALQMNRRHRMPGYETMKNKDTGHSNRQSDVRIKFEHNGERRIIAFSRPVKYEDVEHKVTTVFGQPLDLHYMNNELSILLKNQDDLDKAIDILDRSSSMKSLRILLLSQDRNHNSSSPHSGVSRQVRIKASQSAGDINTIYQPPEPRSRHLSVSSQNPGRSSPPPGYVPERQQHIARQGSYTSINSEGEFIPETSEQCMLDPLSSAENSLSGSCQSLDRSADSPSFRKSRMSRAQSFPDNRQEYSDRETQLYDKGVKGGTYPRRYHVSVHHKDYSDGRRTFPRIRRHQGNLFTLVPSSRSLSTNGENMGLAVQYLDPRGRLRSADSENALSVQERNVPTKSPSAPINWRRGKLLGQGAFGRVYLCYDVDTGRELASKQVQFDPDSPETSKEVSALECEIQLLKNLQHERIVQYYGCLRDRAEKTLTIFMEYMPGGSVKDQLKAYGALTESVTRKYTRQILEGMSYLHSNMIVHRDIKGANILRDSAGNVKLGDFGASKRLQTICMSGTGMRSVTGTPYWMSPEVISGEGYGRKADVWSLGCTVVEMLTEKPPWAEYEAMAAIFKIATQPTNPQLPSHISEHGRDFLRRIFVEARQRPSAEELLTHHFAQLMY
IMP-1 inhibitor: inhibitors of Pseudomonas aeruginosa IMP-1 metallo-beta-lactamase; purified IMP-1, nitrocefin hydrolysis, epi-absorbance fluorescence; inhibition, % at 5.6 µM; 290,000 compounds, 0.45% hits;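 active = inhibition above the mean plus 3 SD of all compounds in the same screening run, cut at about 4.5% in these data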;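 also: 0% = IMP-1 with DMSO and 100% = DMSO wells lacking enzyme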
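Test system: recombinant IMP-1 enzyme, purified / Medium: HEPES buffer pH 7.1 with ZnSO4 and Brij 35 / Doses: single dose, 5.6 µM / Times: 25 °C, 15 min preincubation, 25 min reaction / Detection: Epi-absorbance via hydrolysed-nitrocefin quenching of white-plate fluorescence, 480/530 nm, EDTA stop / Evaluation: percent inhibition from optical density relative to buffer-blank wells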
MEKK2 mut-MEK5: signal of MEK5 binding to mutant human MEKK2 PB1 domain | percent response, % at 10 µM | bead flow cytometry, Alexa488-MEK5 binding to MEKK2 mutant | 290,000 compounds, 0.35% hits | AID 1530; in the data active = percent response above about 24%, passing the limit was not always enough
VIM-2 inhibitor: inhibitors of Pseudomonas aeruginosa VIM-2 metallo-beta-lactamase; purified VIM-2, nitrocefin hydrolysis, epi-absorbance fluorescence; inhibition, % at 5.6 µM; 290,000 compounds, 0.89% hits;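 active = inhibition above the mean of all tested compounds plus 3 SD, cutoff set per screening run, cut at about 7.5% in these data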;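 also: red hydrolysis product quenches plate fluorescence so inhibitors raise well fluorescence; 0% = enzyme with DMSO and 100% = DMSO without enzyme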
MEKK2wt confirm: raises or lowers MEK5 binding to wildtype human MEKK2, retest. shares compounds with MEKK3 PB1 HTS. binding response (% of control), % at 10 µM. bead flow cytometry, Alexa488-MEK5 binding to MEKK2 WT; actives lie on both sides. AID 1892. 5,900 compounds, 2.4% hits; in the data active = binding response below about 16% or above about 210%; inactive = in between
MEKK2mut confirm: signal of MEK5 binding to mutant human MEKK2, retest. AID 1893. bead flow cytometry, Alexa488-MEK5 binding to MEKK2 mutant. percent response, % at 10 µM. shares compounds with MEKK3 PB1 HTS. 5,900 compounds, 2% hits; in the data active = percent response mostly above about 71%, no sharp cut-off; inactive = mostly below about 38%;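 also: higher means compound restores mutant binding toward wildtype level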
MEKK3-MEK5 inh: MEKK3-MEK5 PB1 inhibition, single concentration confirmation; shares compounds with MEKK3 PB1 HTS; bead flow cytometry, Alexa488-MEK5 binding to MEKK3; active compounds read low; binding response (% of control), % at 10 µM; 5,900 compounds, 1.8% hits; AID 1894;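 active = binding response below 72% of control, or above a set upper limit, though filed actives all read lower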;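 also: 100% = DMSO only wells and 0% = binding blocked by excess unlabeled MEK5; lower values mean stronger disruption of MEK5 binding to MEKK3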
* hit, by the source's call; x = no result given; ! = a repeat was not active; [ ] = dose if it differs, or a comment. The list is not random: actives were taken first. Their share in the collection is about 3.4%.

SMILES | MEKK2 WT-MEK5 | MEKK3 PB1 HTS | IMP-1 inhibitor | MEKK2 mut-MEK5 | VIM-2 inhibitor | MEKK2wt confirm | MEKK2mut confirm | MEKK3-MEK5 inh
O=C(Cc1ccccc1)Nc1ccccc1N1CCCC1 | 103 | 105 | -3 | -3 | -2 | x | x | x
Cc1ccc(-c2cc(C(=O)Nc3ccc(S(=O)(=O)Nc4onc(C)c4C)cc3)c3ccccc3n2)cc1 | 102 | 105 | -2 | 3 | -4 | x | x | x
CCc1ncc(CN2CCCC(C(=O)Nc3cccc(-c4ccc(F)cc4)c3)C2)cn1 (configuration not stated) | 114 | 103 | -4 | 7 | -2 | x | x | x
CCCOc1ccc(C(=O)NCC(c2cccs2)N(C)C)cc1 (configuration not stated) | 100 | 95 | -4 | -2 | -2 | x | x | x
Cc1sc2nc(C(C)C)nc(SCC(=O)NCc3ccco3)c2c1C | -6.0*[inhibitor] | -1.0*[inhibitor] | -3 | -40 | 0 | 100 | 2 | 104
CCn1cnc2cc(NCc3ccc(OC)cc3)ccc21 | 101 | 96 | -3 | 10 | -1 | x | x | x
CN(c1ccc(C(=O)NCc2ccc3c(c2)OCO3)cc1)S(C)(=O)=O | 104 | 96 | 0 | -6 | -3 | x | x | x
CCN1CCN(c2cc(C)c3cc(NC(=O)c4ccc(OC)c(OC)c4)ccc3n2)CC1 | 130 | 105 | -4 | 30* | -3 | 126 | 13 | 102
Cc1cc(NC(=O)c2cccc(S(=O)(=O)N3CCCC3)c2)no1 | 99 | 98 | -4 | 0 | -1 | x | x | x
O=C1OC(c2ccccc2)=C/C1=C\N1CCOCC1 | 2.0*[inhibitor] | 2.0*[inhibitor] | -2 | -16 | 2 | 107 | 3 | 105
CC(=O)c1c(C)[nH]c(C(=O)OCC(=O)Nc2ccc(Cl)c(S(=O)(=O)N(C)C)c2)c1C | 43*[inhibitor] | 38*[inhibitor] | 0 | -32 | 1 | 106 | 10 | 108
COC(=O)c1ccc(C2C(Oc3ccc(OC)cc3)C(=O)N2CCc2ccc(OC)c(OC)c2)cc1 (configuration not stated) | 109 | 157* | -1 | 1 | -3 | 104 | 4 | 104
O=C(CN1C(=O)S/C(=C\c2ccccc2)C1=O)Nc1cc([N+](=O)[O-])ccc1O | 103 | 101 | -2 | 5 | 0 | x | x | x
Fc1ccc(-c2csc(NC3=NCCC3)n2)cc1 | 98 | 95 | -2 | -1 | -1 | x | x | x
Cc1ccc2nc(-c3ccccn3)c(NC3CCCC3)n2c1 | 96 | 110 | -7 | -10 | -6 | x | x | x
CCN(CC)c1ccc(C=Nc2ccc(C#N)cc2)c(O)c1 | 67*[inhibitor] | 101 | -3 | -36 | -2 | 101 | 5 | 106
Cc1ccccc1OCc1nnc(SCC(=O)N2CCc3ccccc32)n1C | 2.0*[inhibitor] | 2.0*[inhibitor] | -4 | -3 | -1 | 100 | -1 | 102
COc1ccc(NC(=O)CCCn2c(=O)c3sccc3n(Cc3ccc(C)cc3C)c2=O)cc1 | 96 | 96 | -2 | -2 | -5 | x | x | x
Cc1ccc(/C=C2\SC(=S)N(C3CCS(=O)(=O)C3)C2=O)o1 (configuration not stated) | 83 | 89 | 3 | -7 | -2 | x | x | x
COc1ccc(CCNC(=O)CC2Nc3cc(C)c(C)cc3NC2=O)cc1OC (configuration not stated) | 1.0*[inhibitor] | 0.0*[inhibitor] | -3 | -20 | -1 | 102 | 4 | 105
CCOC(=O)C1CCCN(S(=O)(=O)Cc2ccc(Cl)cc2)C1 (configuration not stated) | 106 | 105 | -1 | 1 | 0 | x | x | x
COC(=O)CCC(=O)OC1(C)C(=O)C=C2C=C(C3CC3)N(C3CCCC3)C=C2C1=O (configuration not stated) | 149* | 122 | x | 4 | x | 100 | 7 | 104
CCn1cc(C(=O)O)c(=O)c2cc(F)c(N3CCN(C)CC3)cc21 | 103 | 107 | -2 | 3 | 1 | x | x | x
Cc1ccc(C(=O)CSc2ncnc3ccccc23)o1 | 99 | 99 | -1 | -2 | 1 | x | x | x
CN(C)CCCN1c2ccccc2Sc2ccccc21 | 106 | 104 | -3 | 8 | -2 | x | x | x
SMILES | MEKK2 WT-MEK5 | MEKK3 PB1 HTS | IMP-1 inhibitor | MEKK2 mut-MEK5 | VIM-2 inhibitor | MEKK2wt confirm | MEKK2mut confirm | MEKK3-MEK5 inh
CC(C)N(C(=O)CSc1nnc(Cc2csc(Nc3ccccc3)n2)o1)C(C)C | 90 | 75*[inhibitor] | -4 | -2 | -4 | 108 | 5 | 105
CSc1ccc(NC(=O)NCCN2CCc3ccccc3C2)cc1 | 86 | 49*[inhibitor] | -2 | -20 | -1 | 132 | 17 | 107
COc1cc(NC(=O)c2cc(C)nc3ccccc23)cc(OC)c1OC | 122 | 142* | -3 | 10 | -5 | 110 | 6 | 105
CCc1ccc(NC(=O)C2CCCN2S(=O)(=O)c2ccc3c(c2)n(C)c(=O)c(=O)n3C)cc1 (configuration not stated) | 80 | 68*[inhibitor] | -1 | -12 | 0 | 103 | 6 | 104
CCOc1ccc2nc(N(CCCN(C)C)C(=O)c3ccc4c(c3)CCCC4)sc2c1 | 158* | 105 | -2 | 26* | -3 | 160 | 37 | 105
O=C(/C=C/c1ccco1)NC(=S)Nc1ccc(N2CCCC2)cc1 | 103 | 142* | 1 | 0 | 0 | 92 | -9 | 96
CCc1ccc(Nc2n[n+](-c3ccccc3)c(-c3ccc(OC)c(Br)c3)s2)cc1 | 207* | 109 | 2 | 41* | -2 | 206 | 73* | 113
Cc1cc(C(=O)OC(C(=O)Nc2cccc(C(F)(F)F)c2)c2ccccc2)c(C)o1 (configuration not stated) | 107 | 145* | -1 | 3 | -4 | 103 | 2 | 101
CN(C)CCN(C(=O)c1ccc(S(=O)(=O)N2CCc3ccccc32)cc1)c1nc2ccc(F)cc2s1 | 124 | 102 | -2 | 14 | -1 | x | x | x
CCCCCc1cc(=O)oc2c(C(CCN3CCCCC3)c3ccc(OC)cc3)c(OC)cc(OC)c12 (configuration not stated) | 164* | 120 | x | 67* | x | 208* | 47 | 107
O=c1c2c(nc3c(-c4ccc(Cl)cc4)c[nH]n13)CCC2 | 91 | 100 | -2 | -9 | 1 | x | x | x
C/C=C/C(=O)Nc1nnc(-c2ccccc2C)s1 | 82 | 98 | -3 | -9 | -3 | x | x | x
Cc1cccc(OCC(=O)N2CCN(C(=O)CCC3CCCC3)CC2)c1 | 99 | 100 | -2 | 3 | -3 | x | x | x
CC(C)(Cc1ccc(O)cc1)NC(=O)CC(=O)N=Nc1c(O)[nH]c2ccc(Br)cc12 | 108 | 21*[inhibitor] | -2 | 40 | -3 | 106 | 9 | 105
COc1ccc(-c2cc(=O)c3c(OC)c(OC)c(OC)c(OC)c3o2)cc1OC | 102 | 68*![inhibitor] | -1 | 0 | 10*! | 86 | -4 | 89
CC1(C)Cc2nc(N3CCOCC3)c(C#N)cc2CO1 | 106 | 112 | -4 | 2 | -2 | x | x | x
